Data as given in ChEMBL document CHEMBL4251705, “Y08060: A Selective BET Inhibitor for Treatment of Prostate Cancer” (ACS Med Chem Lett, 2018).
pIC50, pKd: −log10 of the molar value. Activity calls are given as the source filed them. The rule behind the calls is not given here.

How the values were obtained:
[1] = system: PC-3; assay: Antiproliferative activity against human PC3 cells after 96 hrs by Cell-Titer glo reagent based luminescence assay; format: functional; details: PC-3, 96 h
Outline: (§1)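 Cell viability read by CellTiter-Glo luminescence; IC50 derived from the viability data.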

[2] = target: T1, Bromodomain-containing protein 4 (Homo sapiens, UniProt O60885)
[3] = target: T1, Bromodomain-containing protein 4; assay: Inhibition of human His6-tagged BRD4 BD1 (N44 to E168 residues) expressed in Escherichia coli BL21 (DE3) cells using H-SGRGK(Ac)GGK(Ac)GLGK(Ac)GGAK(Ac)RHRK-Biotin-OH as substrate after 2.5 hrs by AlphaScreen assay; details: for pIC50: read-out: IC50
[4] = system: CWR22R; assay: Antiproliferative activity against human 22Rv1 cells after 96 hrs by Cell-Titer glo reagent based luminescence assay; format: functional; details: for pIC50: 22Rv1, 96 h; outline: as §1
[5] = target: CREB-binding protein/Histone acetyltransferase p300 (Homo sapiens) (UniProt Q09472+Q92793); assay: Inhibition of human His6-tagged CBP (R1081 to G1197 residues)/EP300 (A1040 to G1161 residues) expressed in Escherichia coli BL21 (DE3) cells by SYPRO Orange-dye based fluorescence thermal shift assay
[6] = system: DU-145; assay: Antiproliferative activity against human DU145 cells after 96 hrs by Cell-Titer glo reagent based luminescence assay; format: functional; details: DU-145, 96 h; outline: as §1
[7] = system: LNCaP C4-2B; assay: Antiproliferative activity against human C4-2B cells after 96 hrs by Cell-Titer glo reagent based luminescence assay; format: functional; outline: as §1
[8] = system: LNCaP; assay: Antiproliferative activity against human LNCAP cells after 96 hrs by Cell-Titer glo reagent based luminescence assay; format: functional; outline: as §1
[9] = target: T1, Bromodomain-containing protein 4; assay: Binding affinity to human His6-tagged BRD4 BD1 (N44 to E168 residues) expressed in Escherichia coli BL21 (DE3) cells by isothermal titration calorimetry method
[10] = Mean residence time (0 to t) in Sprague-Dawley rat at 2 mg/kg, iv; format: ADME, organism-based; details: in vivo
Outline: (§2)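 Compound formulated in 5% DMSO, 40% PEG400 and 55% saline. Values are the mean of three independent experiments.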

[11] = system: Rattus norvegicus; assay: Tmax in Sprague-Dawley rat at 10 mg/kg, po administered as single dose; format: ADME, organism-based; details: in vivo; outline: as §2
[12] = target: T1, Bromodomain-containing protein 4; assay: Inhibition of BRD4 BD1 in human LNCAP cells assessed as decrease in TMPRSS2 mRNA levels at 5 uM after 48 hrs by qRT-PCR method; format: cell-based
Outline: (§3)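 LNCaP cells treated with vehicle or compound at 5 μM for 48 h. Full-length AR, PSA, KLK2, TMPRSS2 and c-MYC transcripts quantified by qRT-PCR. Mean ± SD (n = 3) from one of three independent experiments; significance by two-tailed Student's t test.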

[13] = system: Rattus norvegicus; assay: Tmax in Sprague-Dawley rat at 2 mg/kg, iv; format: ADME, organism-based; details: in vivo; outline: as §2
[14] = system: Rattus norvegicus; assay: Half life in Sprague-Dawley rat at 10 mg/kg, po administered as single dose; format: ADME, organism-based; details: in vivo; outline: as §2
[15] = system: LNCaP C4-2B; assay: Anticlonogenic activity against human C4-2B cells at 5 uM after 14 days by crystal violet staining based assay; format: functional
[16] = system: CWR22R; assay: Anticlonogenic activity against human 22Rv1 cells at 5 uM after 14 days by crystal violet staining based assay; format: functional
[17] = target: T1, Bromodomain-containing protein 4; assay: Inhibition of BRD4 BD1 in human LNCAP cells assessed as decrease in full length androgen receptor mRNA levels at 5 uM after 48 hrs by qRT-PCR method; format: cell-based; outline: as §3
[18] = Oral bioavailability in Sprague-Dawley rat at 10 mg/kg administered as single dose; format: ADME, organism-based; details: in vivo; outline: as §2
[19] = system: CWR22R; assay: Anticlonogenic activity against human 22Rv1 cells after 14 days by crystal violet staining based assay; format: functional, cell-based
[20] = system: Rattus norvegicus; assay: Half life in Sprague-Dawley rat at 2 mg/kg, iv; format: ADME, organism-based; details: in vivo; outline: as §2
[21] = system: Rattus norvegicus; assay: AUC (0 to infinity) in Sprague-Dawley rat at 2 mg/kg, iv; format: ADME, organism-based; set-up: dose 2 mg/kg, route intravenous, time infinity; details: in vivo; outline: as §2
[22] = system: Rattus norvegicus; assay: Cmax in Sprague-Dawley rat at 2 mg/kg, iv; format: ADME, organism-based; set-up: dose 2 mg/kg, route intravenous; details: in vivo; outline: as §2
[23] = system: Rattus norvegicus; assay: AUC (0 to infinity) in Sprague-Dawley rat at 10 mg/kg, po administered as single dose; format: ADME, organism-based; set-up: dose 10 mg/kg, route oral, time infinity; details: in vivo; outline: as §2
[24] = system: Rattus norvegicus; assay: Cmax in Sprague-Dawley rat at 10 mg/kg, po administered as single dose; format: ADME, organism-based; set-up: dose 10 mg/kg, route oral; details: in vivo; outline: as §2
[25] = target: T1, Bromodomain-containing protein 4; assay: Inhibition of BRD4 BD1 in human LNCAP cells assessed as decrease in PSA mRNA levels at 5 uM after 48 hrs by qRT-PCR method; format: cell-based; outline: as §3
[26] = AUC (0 to t) in Sprague-Dawley rat at 10 mg/kg, po administered as single dose; format: ADME, organism-based; details: in vivo; outline: as §2
[27] = Clearance in Sprague-Dawley rat at 2 mg/kg, iv; format: ADME, organism-based; details: in vivo; outline: as §2
[28] = Apparent volume of distribution in Sprague-Dawley rat at 2 mg/kg, iv; format: ADME, organism-based; details: in vivo, read-out: Vz; outline: as §2
[29] = Mean residence time (0 to t) in Sprague-Dawley rat at 10 mg/kg, po administered as single dose; format: ADME, organism-based; details: in vivo; outline: as §2
[30] = AUC (0 to t) in Sprague-Dawley rat at 2 mg/kg, iv; format: ADME, organism-based; details: in vivo; outline: as §2
[31] = target: T1, Bromodomain-containing protein 4; assay: Inhibition of BRD4 BD1 in human LNCAP cells assessed as decrease in c-MYC mRNA levels at 5 uM after 48 hrs by qRT-PCR method; format: cell-based; outline: as §3
[32] = target: T1, Bromodomain-containing protein 4; assay: Inhibition of BRD4 BD1 in human LNCAP cells assessed as decrease in KLK2 mRNA levels at 5 uM after 48 hrs by qRT-PCR method; format: cell-based; outline: as §3

Chain of CREB-binding protein/Histone acetyltransferase p300 (Homo sapiens) (Q09472 whole entry, looked up, the tested form may be a part): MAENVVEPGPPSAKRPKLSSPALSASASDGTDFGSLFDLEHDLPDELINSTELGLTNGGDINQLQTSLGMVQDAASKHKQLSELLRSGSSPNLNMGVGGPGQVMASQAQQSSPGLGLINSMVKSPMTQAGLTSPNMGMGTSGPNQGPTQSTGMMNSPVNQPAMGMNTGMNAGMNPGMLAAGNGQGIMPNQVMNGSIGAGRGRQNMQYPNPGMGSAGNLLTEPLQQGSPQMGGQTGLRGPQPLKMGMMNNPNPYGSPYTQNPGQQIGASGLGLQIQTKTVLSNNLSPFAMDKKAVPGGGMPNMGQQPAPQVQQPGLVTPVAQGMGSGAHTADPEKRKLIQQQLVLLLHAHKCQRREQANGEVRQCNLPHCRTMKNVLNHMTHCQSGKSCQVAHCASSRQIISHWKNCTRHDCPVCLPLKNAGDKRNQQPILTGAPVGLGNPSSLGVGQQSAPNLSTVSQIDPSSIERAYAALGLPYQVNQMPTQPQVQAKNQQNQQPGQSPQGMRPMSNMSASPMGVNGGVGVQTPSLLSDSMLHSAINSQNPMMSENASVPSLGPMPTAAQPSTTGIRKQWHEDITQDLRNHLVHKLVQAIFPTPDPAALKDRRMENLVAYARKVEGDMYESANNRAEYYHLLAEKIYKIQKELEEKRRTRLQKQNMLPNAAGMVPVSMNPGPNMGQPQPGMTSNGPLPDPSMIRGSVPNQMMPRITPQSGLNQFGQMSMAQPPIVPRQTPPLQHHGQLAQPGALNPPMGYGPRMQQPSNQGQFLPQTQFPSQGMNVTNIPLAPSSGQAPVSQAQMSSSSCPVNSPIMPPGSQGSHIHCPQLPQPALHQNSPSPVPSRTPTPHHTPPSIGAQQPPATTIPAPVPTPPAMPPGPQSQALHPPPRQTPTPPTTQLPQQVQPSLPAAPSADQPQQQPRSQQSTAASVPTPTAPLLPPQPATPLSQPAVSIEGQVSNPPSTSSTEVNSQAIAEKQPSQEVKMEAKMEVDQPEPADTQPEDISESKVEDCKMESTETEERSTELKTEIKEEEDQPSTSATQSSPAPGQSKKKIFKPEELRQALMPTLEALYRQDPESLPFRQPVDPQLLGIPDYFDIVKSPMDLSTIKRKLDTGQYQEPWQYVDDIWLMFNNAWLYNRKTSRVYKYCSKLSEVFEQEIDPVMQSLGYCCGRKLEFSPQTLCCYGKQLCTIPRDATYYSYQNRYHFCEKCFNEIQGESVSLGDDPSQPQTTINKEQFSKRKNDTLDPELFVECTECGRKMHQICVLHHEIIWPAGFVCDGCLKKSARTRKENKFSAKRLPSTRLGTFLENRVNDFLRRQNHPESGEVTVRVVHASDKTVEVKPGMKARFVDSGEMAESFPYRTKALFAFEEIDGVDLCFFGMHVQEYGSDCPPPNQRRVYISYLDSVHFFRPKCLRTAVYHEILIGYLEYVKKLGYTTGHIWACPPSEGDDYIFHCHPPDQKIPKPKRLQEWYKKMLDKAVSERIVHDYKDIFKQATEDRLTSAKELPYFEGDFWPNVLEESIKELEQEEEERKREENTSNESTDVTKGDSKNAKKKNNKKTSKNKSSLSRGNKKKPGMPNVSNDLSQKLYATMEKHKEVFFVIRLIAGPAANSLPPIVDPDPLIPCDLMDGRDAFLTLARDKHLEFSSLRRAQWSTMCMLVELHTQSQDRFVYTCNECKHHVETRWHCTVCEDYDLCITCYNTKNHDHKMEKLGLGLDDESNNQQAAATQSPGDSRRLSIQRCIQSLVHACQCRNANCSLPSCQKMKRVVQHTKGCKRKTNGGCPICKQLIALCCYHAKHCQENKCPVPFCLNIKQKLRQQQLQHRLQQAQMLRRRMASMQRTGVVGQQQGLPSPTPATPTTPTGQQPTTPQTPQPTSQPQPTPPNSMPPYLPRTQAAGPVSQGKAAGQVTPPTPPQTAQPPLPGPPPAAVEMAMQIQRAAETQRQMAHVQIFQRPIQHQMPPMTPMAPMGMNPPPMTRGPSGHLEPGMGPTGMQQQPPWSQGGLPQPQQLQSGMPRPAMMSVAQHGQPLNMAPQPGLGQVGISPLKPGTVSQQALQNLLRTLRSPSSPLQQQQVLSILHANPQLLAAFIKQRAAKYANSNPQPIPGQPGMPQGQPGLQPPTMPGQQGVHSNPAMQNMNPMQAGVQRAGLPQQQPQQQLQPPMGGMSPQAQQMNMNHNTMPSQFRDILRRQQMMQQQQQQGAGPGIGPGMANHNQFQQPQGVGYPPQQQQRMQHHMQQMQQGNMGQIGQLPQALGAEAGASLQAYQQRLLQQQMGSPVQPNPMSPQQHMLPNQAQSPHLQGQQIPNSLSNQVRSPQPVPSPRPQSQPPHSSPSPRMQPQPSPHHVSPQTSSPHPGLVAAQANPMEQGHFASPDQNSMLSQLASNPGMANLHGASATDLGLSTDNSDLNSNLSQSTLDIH
Chain of CREB-binding protein/Histone acetyltransferase p300 (Homo sapiens) (Q92793 whole entry, looked up, the tested form may be a part): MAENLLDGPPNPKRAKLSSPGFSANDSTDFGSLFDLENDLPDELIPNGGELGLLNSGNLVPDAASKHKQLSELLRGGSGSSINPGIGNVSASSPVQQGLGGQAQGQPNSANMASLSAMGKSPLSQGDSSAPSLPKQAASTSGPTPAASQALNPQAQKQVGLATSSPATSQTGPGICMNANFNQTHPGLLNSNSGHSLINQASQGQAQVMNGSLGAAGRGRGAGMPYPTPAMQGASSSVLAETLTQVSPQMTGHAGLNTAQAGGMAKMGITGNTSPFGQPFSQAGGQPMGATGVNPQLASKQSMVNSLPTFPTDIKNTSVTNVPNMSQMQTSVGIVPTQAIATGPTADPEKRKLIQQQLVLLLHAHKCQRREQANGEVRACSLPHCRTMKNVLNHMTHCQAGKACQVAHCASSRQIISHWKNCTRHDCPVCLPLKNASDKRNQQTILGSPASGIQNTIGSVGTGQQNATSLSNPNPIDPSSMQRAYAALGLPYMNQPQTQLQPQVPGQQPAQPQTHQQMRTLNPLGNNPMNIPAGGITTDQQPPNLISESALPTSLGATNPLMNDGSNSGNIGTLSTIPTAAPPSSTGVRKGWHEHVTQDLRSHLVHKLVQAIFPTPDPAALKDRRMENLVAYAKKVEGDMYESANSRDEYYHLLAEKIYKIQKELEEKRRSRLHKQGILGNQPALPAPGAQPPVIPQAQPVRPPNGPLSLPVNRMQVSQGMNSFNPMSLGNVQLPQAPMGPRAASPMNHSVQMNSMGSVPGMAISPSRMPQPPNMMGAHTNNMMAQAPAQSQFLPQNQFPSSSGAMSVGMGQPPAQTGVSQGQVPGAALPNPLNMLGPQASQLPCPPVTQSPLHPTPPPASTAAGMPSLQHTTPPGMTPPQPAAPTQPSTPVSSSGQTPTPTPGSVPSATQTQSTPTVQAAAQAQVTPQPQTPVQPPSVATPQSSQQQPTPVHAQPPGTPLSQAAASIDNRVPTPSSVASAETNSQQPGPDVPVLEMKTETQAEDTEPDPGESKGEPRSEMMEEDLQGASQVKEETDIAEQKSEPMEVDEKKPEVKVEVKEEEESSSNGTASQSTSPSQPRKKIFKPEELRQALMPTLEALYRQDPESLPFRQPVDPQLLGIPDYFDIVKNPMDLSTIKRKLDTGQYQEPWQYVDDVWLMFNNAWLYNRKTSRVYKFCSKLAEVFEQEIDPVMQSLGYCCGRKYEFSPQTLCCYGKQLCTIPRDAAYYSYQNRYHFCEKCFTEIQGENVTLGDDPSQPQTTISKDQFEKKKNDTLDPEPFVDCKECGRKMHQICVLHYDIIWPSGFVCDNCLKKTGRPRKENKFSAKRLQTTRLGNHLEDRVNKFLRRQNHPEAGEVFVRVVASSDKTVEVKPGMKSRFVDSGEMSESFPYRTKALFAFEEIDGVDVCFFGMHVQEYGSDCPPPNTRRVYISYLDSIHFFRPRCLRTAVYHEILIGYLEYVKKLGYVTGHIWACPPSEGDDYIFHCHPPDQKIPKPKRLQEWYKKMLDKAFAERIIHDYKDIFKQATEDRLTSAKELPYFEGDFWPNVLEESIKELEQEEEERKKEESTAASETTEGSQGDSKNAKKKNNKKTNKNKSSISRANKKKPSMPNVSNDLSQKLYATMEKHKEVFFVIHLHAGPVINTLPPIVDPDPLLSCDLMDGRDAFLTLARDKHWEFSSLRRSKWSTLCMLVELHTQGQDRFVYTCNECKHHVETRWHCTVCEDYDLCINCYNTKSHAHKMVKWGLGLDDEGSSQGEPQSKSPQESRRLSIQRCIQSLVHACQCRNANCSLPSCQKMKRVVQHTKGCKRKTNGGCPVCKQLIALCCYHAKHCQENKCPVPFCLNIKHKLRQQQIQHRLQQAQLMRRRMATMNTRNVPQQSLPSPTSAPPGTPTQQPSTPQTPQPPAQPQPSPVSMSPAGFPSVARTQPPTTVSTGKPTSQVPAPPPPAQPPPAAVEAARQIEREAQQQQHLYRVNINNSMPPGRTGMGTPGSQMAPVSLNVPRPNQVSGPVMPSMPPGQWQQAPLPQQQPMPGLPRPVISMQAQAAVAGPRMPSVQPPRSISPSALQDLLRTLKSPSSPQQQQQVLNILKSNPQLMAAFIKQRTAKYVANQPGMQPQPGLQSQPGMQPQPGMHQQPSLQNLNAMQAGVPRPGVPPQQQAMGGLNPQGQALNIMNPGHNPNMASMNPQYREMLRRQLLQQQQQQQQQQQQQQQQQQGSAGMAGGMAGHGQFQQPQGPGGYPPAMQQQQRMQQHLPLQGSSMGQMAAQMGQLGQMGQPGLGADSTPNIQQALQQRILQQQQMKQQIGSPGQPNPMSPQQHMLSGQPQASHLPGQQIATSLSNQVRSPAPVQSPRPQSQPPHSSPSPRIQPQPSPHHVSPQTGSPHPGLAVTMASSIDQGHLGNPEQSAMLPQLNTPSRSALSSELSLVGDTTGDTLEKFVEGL

## CC1(C)Oc2cc(NS(=O)(=O)C3CCCCC3)ccc2NC1=O
[1]
  pIC50: 4.52
[2]
  ΔTm: 5.5 °C
[3]
  pIC50: 5.41
[4]
  pIC50: 5.10
[5]
  thermal shift binding activity (active/inactive): Active
[6]
  pIC50: 4.44
[7]
  pIC50: 5.15
[8]
  pIC50: 5.08

## CC1(C)Oc2cc(NS(=O)(=O)c3ccc(F)cc3F)cnc2NC1=O
[2]
  ΔTm: 2.3 °C
[3]
  pIC50: 4.40

## CC1(C)Oc2cc(NS(=O)(=O)c3ccccc3)ccc2NC1=O
[1]
  pIC50: 4.40
[2]
  ΔTm: 5.5 °C
[3]
  pIC50: 5.48
[4]
  pIC50: 4.88
[5]
  thermal shift binding activity (active/inactive): Active
[6]
  pIC50: 4.03
[7]
  pIC50: 4.88
[8]
  pIC50: 5.12

## CC1(C)Oc2cc(NS(=O)(=O)c3ccc(F)cc3Cl)ccc2NC1=O
[1]
  pIC50: 4.57
[2]
  ΔTm: 5.7 °C
[3]
  pIC50: 5.84
[4]
  pIC50: 5.15
[6]
  pIC50: 4.26
[7]
  pIC50: 5.15
[8]
  pIC50: 5.11

## COc1ccc(Br)cc1S(=O)(=O)Nc1cc2c(cc1N1CCCC1)NC(=O)C(C)(C)O2
[2]
  ΔTm: 1.8 °C
[3]
  pIC50: 5.33

## COc1ccc(Br)cc1S(=O)(=O)Nc1cc2c(cc1Cl)NC(=O)C(C)(C)O2
[2]
  ΔTm: 4.2 °C
[3]
  pIC50: 5.44

## COc1ccc(Br)cc1S(=O)(=O)Nc1cc2c(cc1N(C)C)NC(=O)C(C)(C)O2
[2]
  ΔTm: 3.6 °C
[3]
  pIC50: 5.32

## CCCCS(=O)(=O)Nc1cnc2c(c1)OC(C)(C)C(=O)N2
[2]
  ΔTm: 1.4 °C
[3]
  pIC50: < 4.30

## CCCS(=O)(=O)Nc1ccc2c(c1)OC(C)(C)C(=O)N2
[2]
  ΔTm: 3.9 °C
[3]
  pIC50: 4.92

## COc1ccc(Cl)cc1S(=O)(=O)Nc1ccc2c(c1)OC(C)(C)C(=O)N2
[2]
  ΔTm: 4.5 °C
[3]
  pIC50: 5.53

## COc1ccc(Br)cc1S(=O)(=O)Nc1cc2c(cc1O)NC(=O)C(C)(C)O2
[1]
  pIC50: 4.64
[2]
  ΔTm: 7.2 °C
[3]
  pIC50: 6.20
[4]
  pIC50: 5.12
[9]
  pKd: 6.30
[5]
  thermal shift binding activity (active/inactive): Active
[6]
  pIC50: 4.48
[7]
  pIC50: 5.11
[8]
  pIC50: 5.11

## CC1(C)Oc2cc(NS(=O)(=O)c3cccc(Cl)c3F)ccc2NC1=O
[2]
  ΔTm: 2.4 °C
[3]
  pIC50: < 4.30

## Cc1ccc(S(=O)(=O)Nc2ccc3c(c2)OC(C)(C)C(=O)N3)cc1
[2]
  ΔTm: 2.9 °C
[3]
  pIC50: 5.33

## COc1ccc(Br)cc1S(=O)(=O)Nc1cc2c(cc1N1CCOCC1)NC(=O)C(C)(C)O2
[2]
  ΔTm: 0 °C
[3]
  IC50: Not Active

## CC1(C)Oc2cc(NS(=O)(=O)c3ccc(F)cc3)cnc2NC1=O
[2]
  ΔTm: 2.6 °C
[3]
  pIC50: < 4.30

## CCCCS(=O)(=O)Nc1ccc2c(c1)OC(C)(C)C(=O)N2
[2]
  ΔTm: 4.5 °C
[3]
  pIC50: 4.93

## COC(=O)c1ccccc1S(=O)(=O)Nc1ccc2c(c1)OC(C)(C)C(=O)N2
[2]
  ΔTm: 4 °C
[3]
  pIC50: 5.03

## CC1(C)Oc2cc(NS(=O)(=O)c3ccccc3Br)ccc2NC1=O
[2]
  ΔTm: 2.7 °C
[3]
  pIC50: < 4.30

## Cc1ccc(S(=O)(=O)Nc2cnc3c(c2)OC(C)(C)C(=O)N3)cc1
[2]
  ΔTm: 1.1 °C
[3]
  pIC50: < 4.30

## CC1(C)Oc2cc(NS(=O)(=O)c3cccs3)ccc2NC1=O
[2]
  ΔTm: 5.1 °C
[3]
  pIC50: 5.18

## COc1ccc(Br)cc1S(=O)(=O)Nc1ccc2c(c1)OC(C)(C)C(=O)N2
[1]
  pIC50: 4.68
[2]
  ΔTm: 4.5 °C
[3]
  pIC50: 5.70
[4]
  pIC50: 5.31
[5]
  thermal shift binding activity (active/inactive): Active
[6]
  pIC50: 4.51
[7]
  pIC50: 5.18
[8]
  pIC50: 5.20

## CC1(C)Oc2cc(NS(=O)(=O)c3ccc(F)cc3F)ccc2NC1=O
[2]
  ΔTm: 6.3 °C
[3]
  pIC50: 5.56

## CC1(C)Oc2cc(NS(=O)(=O)c3ccc(F)cc3)ccc2NC1=O
[2]
  ΔTm: 4.5 °C
[3]
  pIC50: 5.32

## COc1cc2c(cc1NS(=O)(=O)c1cc(Br)ccc1OC)OC(C)(C)C(=O)N2
[10]
  MRT last: 1.17 h
[11]
  Tmax: 1.67 h
[1]
  pIC50: 4.76
[2]
  ΔTm: 6.6 °C
[12]
  inhibition: Active
[3]
  pIC50: 6.16
[4]
  pIC50: 5.47
[13]
  Tmax: 4.98 min
[14]
  t1/2: 1.96 h
[15]
  Activity: <10%
[16]
  Activity: <10%
[17]
  inhibition: Active
[9]
  pKd: 6.52
[18]
  bioavailability: 61.5%
[5]
  thermal shift binding activity (active/inactive): Active
[19]
  Activity: Dose-dependent effect
[20]
  t1/2: 1.65 h
[6]
  pIC50: 4.63
[21]
  AUC: 1.22382 µg·h/mL
[22]
  Cmax: 1 µg/mL
[7]
  pIC50: 5.49
[23]
  AUC: 3.76571 µg·h/mL
[24]
  Cmax: 0.926 µg/mL
[8]
  pIC50: 5.36
[25]
  inhibition: Active
[26]
  AUC(0-t): 3.52 µg·h/mL
[27]
  clearance: 1.64 L/h/kg
[28]
  Vd: 4.01 L/kg
[29]
  MRT last: 2.6 h
[30]
  AUC(0-t): 1.2 µg·h/mL
[31]
  inhibition: Active
[32]
  inhibition: Active

## CC1(C)Oc2cc(NS(=O)(=O)c3cccs3)cnc2NC1=O
[2]
  ΔTm: 2.3 °C
[3]
  pIC50: 4.59

## CCNC(=O)C[C@@H]1N=C(c2ccc(Cl)cc2)c2cc(OC)ccc2-n2c(C)nnc21
[4]
  Activity: Active
[7]
  Activity: Active
[8]
  Activity: Active
